Sampled rows, rich in hits. Any-hit rate of the full collection: about 1.9%.
LMPTP inh – LMPTP (human) inhibition. P24666. recombinant LMPTP-A, OMFP fluorogenic substrate, fluorescence intensity. inhibition, % at 20 µM. 360,000 tested, 0.22% active. AID 651560;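 active = compounds that cut the enzyme signal by at least half of the control window in the single-dose screen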
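Assay system: LMPTP-A enzyme. Input: 0.625 nM LMPTP-A final. Probe or stimulus: 400 µM OMFP. Compound dosing: single 20 µM dose. Schedule: 50 min dark incubation at room temperature. Detection: fluorescence intensity of OMFP turnover product. Read-out: percent inhibition versus substrate-only and uninhibited controls. Benchmarks: no-enzyme low control, uninhibited high control.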
CSN deneddyl inh – blocks human CSN-mediated cullin deneddylation | Q92905 | Purified CSN, SCF-Nedd8-OG deneddylation, fluorescence polarization | inhibition, % at 12.5 µM | 360,000 tested, 0.38% active | AID 651999;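 active = pattern-corrected inhibition above about 35%, with an unprinted fluorescence ratio check between 0.5 and 1.5, limit read from the data, passing the limit was not always enough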
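Test system: Human Csn5 produced in HEK293T cells | Compound: 12.5 µM single point | Times: 90 min, room temperature | Signal: Fluorescence polarization readout | Read-out basis: % inhibition of substrate cleavage by Csn5 | Controls: no-enzyme wells high, enzyme-with-substrate wells low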
STEP block – STEP (human) phosphatase inhibition. P54829. recombinant STEP, OMFP fluorogenic substrate, fluorescence. inhibition, % at 20 µM. 360,000 tested, 0.25% active;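 active = inhibition at 20 µM, scaled per plate between control wells, above about 37%, limit read from the data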
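Test system: STEP tyrosine phosphatase / Reagent: OMFP at 25 µM / Doses: 20 µM, 1% DMSO / Read-out: percent inhibition scaled to no-enzyme and uninhibited-enzyme controls, plate-pattern corrected / Detection: FITC-channel fluorescence of OMFP product / Medium: Bis-Tris buffer pH 6.0, 2.5 mM DTT, 0.005% Tween 20 / Schedule: 20 min at room temperature, dark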
SUMO1 PPI mod – SUMO1-SIM interaction modulation | inhibition, % at 20 µM | 360,000 tested, 0.33% active | SUMO1 binding to a labelled peptide, TR-FRET, 1 h | AID 602429; in the data active = inhibition above about 37%
Scp1 inh – blocks human Scp-1 phosphatase activity | Q9GZU7 | Recombinant Scp1, phosphopeptide, malachite green phosphate absorbance | inhibition, % at 20 µM | 340,000 tested, 0.88% active;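 active = inhibition above about 50% at 20 µM, limit read from the data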
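assay system = SCP-1 phosphatase catalytic domain, residues 76-261 | buffer or medium = 50 mM Tris acetate pH 5.5, 0.005% Tween-20, 10 mM MgCl2 | incubation = enzyme reaction 45 min at room temperature, colour 5 min, stabilisation 30 min | signal = Phosphate-binding colour reagent, absorbance read at 630 nm | measure = % inhibition at 20 µM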
DNMT1 block – DNMT1 (human) enzyme inhibition. P26358. DNMT1 molecular beacon, Hinp1I cleavage, fluorescence. inhibition (reported as % activation of signal), % at 10 µM. 360,000 tested, 0.83% active. AID 588458; in the data active = inhibition above about 50%
Beacon interf DR – shows spectral interference in the DNMT1 beacon assay. shares compounds with DNMT1 block. molecular beacon fluorescence, spectral interference counter-screen. IC50, µM. 200 tested, under 10 active. AID 602382; call rule not given here
DNMT1 inh conf – confirmation of human DNMT1 inhibitors; AID 602385; inhibition, % at 10 µM; DNMT1 molecular beacon HinP1I cleavage, fluorescence; 2,300 tested, 8% active; shares compounds with DNMT1 block;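 active = average inhibition of at least 30% in the single-concentration confirmation test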
Beacon interf – counter-screen for DNMT1 inhibitors: spectral interference. activation (fluorescence interference), % at 10 µM. 2,300 tested, 1% active. DNMT1 molecular beacon spectral interference counterscreen, fluorescence 485/520. shares compounds with DNMT1 block;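 active = activation of at least 30% at 10 µM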;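 also: DNMT1 catalytic domain with a HinP1I cleavage step and a FAM/dabcyl DNA beacon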
Numbers stand for hits; – = inactive; · = no result shown.

SMILES	LMPTP inh	CSN deneddyl inh	STEP block	SUMO1 PPI mod	Scp1 inh	DNMT1 block	DNMT1 inh conf	Beacon interf	others
O=C(COC(=O)Cc1ccc(Cl)c(Cl)c1)NCc1ccco1	–	–	–	–	–	–	·	·
c1ccc2c(c1)C1=NCCN1c1ccccc1-2	–	–	–	–	·	66	48	–	Beacon interf DR=–
O=C(NCC1CCCO1)c1cc(-c2ccco2)nc2ccccc12 (stereo not drawn)	–	–	–	–	–	83.8	–	–
Cc1sc2ncn(CC(=O)NCCCC(=O)N3CCCCC3)c(=O)c2c1C	–	–	–	–	–	–	·	·
CCN1CCc2nc(NC(=O)C(c3ccccc3)c3ccccc3)sc2C1	–	–	–	–	–	62.6	–	–
O=C(Nc1ccc(Br)cn1)c1cccc(-c2cc3ccccc3oc2=O)c1	–	–	–	–	–	64	–	–
Fc1ccc(C2=CC(c3ccc(Br)o3)n3ncnc3N2)cc1 (stereo not drawn)	–	–	–	–	–	–	·	·
O=C(NCCc1ccccc1O)c1cc2c(cc1[N+](=O)[O-])OCO2	–	–	–	–	–	–	–	–
COC(=O)CN1C(=O)S/C(=C/c2ccc(N3CCCCC3)o2)C1=O	–	–	–	–	–	67	70	52
O=C(Nc1ccc(N2CCCC2)cc1)c1ccc2ccccc2c1	–	–	–	–	–	61	–	–
O=C(Nc1ccc(NC(=O)c2sc3ccccc3c2Cl)cc1Cl)c1ccco1	–	–	–	–	–	75	–	–
CC(C)(C)c1ccc(-c2csc(NC(=O)CN3C(=O)NC4(CCCCC4)C3=O)n2)cc1	–	–	–	–	–	53.6	–	–
O=C(NC1CCC(CC2CCC(NC(=O)C(Cl)Cl)CC2)CC1)C(Cl)Cl (stereo not drawn)	–	–	–	–	–	63	–	–
CN(CCC#N)C(=O)CC1(Cc2ccccc2)CCOC(C)(C)C1 (stereo not drawn)	–	–	–	–	–	–	·	·
COc1ccc(-c2ccc3c(c2)c(-c2cccs2)c(-c2cc(OC)cc(OC)c2)n3C)cc1	–	–	–	–	–	–	·	·
CCOC(=O)C1=CN(Cc2cccc(-c3ccc4c(c3)OCO4)c2)S(=O)(=O)N(C)C1C (stereo not drawn)	–	–	–	–	–	–	·	·
COc1ccc2nc(C)cc(Nc3ccc(N4CCN(C)CC4)cc3)c2c1	–	–	–	–	–	70	33	–	Beacon interf DR=–
S=c1[nH]nc(-c2cc(-c3ccccc3)n[nH]2)n1/N=C/c1ccc(Cl)c(Cl)c1	–	72	–	98	–	83	–	–
O=C(NC1CCCC1)C(C1CC1)n1c(-c2ccncc2)nc2ccccc21 (stereo not drawn)	–	–	·	–	·	·	·	·
O=c1[nH]c(=O)c2nc3c4ccccc4c4ccccc4c3nc2[nH]1	–	–	–	84	–	79	–	–
COc1ccc2c(c1)c1c(c(=O)n(-c3ccc(C)cc3)c(=O)n1CC(=O)NCC1CCCO1)n2C (stereo not drawn)	–	–	–	–	·	98	–	–
Cc1cc(C(=O)CCl)c(C)n1-c1cccc(S(=O)(=O)N2CCOCC2)c1	·	·	·	·	–	·	·	·
CCCNC(=O)c1ccc2c(=O)n3c(-c4ccc(C)cc4)csc3nc2c1	–	–	–	–	–	53	–	–
O=C(COC(=O)c1ccc(-c2nnc(-c3ccccc3)o2)cc1)c1ccccc1	–	–	–	–	–	53.8	–	–
CCOc1ccc(N2CC(C(=O)Nc3ccc(S(=O)(=O)NCC4CCCO4)cc3)CC2=O)cc1 (stereo not drawn)	–	–	–	–	–	–	·	·
SMILES	LMPTP inh	CSN deneddyl inh	STEP block	SUMO1 PPI mod	Scp1 inh	DNMT1 block	DNMT1 inh conf	Beacon interf	others
O=C(Nc1ccccn1)c1ccc(Br)s1	–	–	–	–	–	–	·	·
COc1cc(-c2nc3ccccc3c(=O)n2N)cc(OC)c1OC	–	–	–	–	–	–	·	·
Cc1ccc(Cn2c(/C=C/c3ccco3)nc3ccccc32)cc1	–	–	–	–	–	76	–	–
O=C(O)c1ccc2c3c(cccc13)C(=O)N(c1ccccc1)C2=O	–	–	–	–	–	63	–	–
CC(C)C[C@@H](C(=O)NC1CCN(Cc2ccccc2)CC1)N1C(=O)N2CCc3c([nH]c4ccccc34)[C@@]2(C)C1=O	–	–	–	–	–	–	·	·
CSc1nnc(C)c(=O)n1COC(=O)COc1ccc(Cl)cc1	–	–	–	–	–	110	–	–
O=C(O)CCN(CC(=O)c1ccc(Cl)cc1)S(=O)(=O)c1ccc([N+](=O)[O-])cc1	–	–	–	–	–	–	·	·
Cc1cc(C)cc(Nc2nc(-c3ccc(S(=O)(=O)N4CCCC4)cc3)cs2)c1	–	–	–	–	–	97	–	–
Cc1ccc(CSc2nnc(SCC(=O)N/N=C/C=C/c3ccccc3[N+](=O)[O-])s2)cc1	–	–	–	–	–	–	·	·
CCN(CC)CCCN(Cc1cc2cc3c(cc2[nH]c1=O)OCO3)C(=S)NCc1ccco1	–	–	–	–	–	–	·	·
CC(C)CC[n+]1ccn(-c2nc3ccccc3nc2[N-]S(=O)(=O)c2ccccc2)c1	–	–	–	–	–	–	·	·
Oc1ccc(/C=N/Nc2cc(N3CCCC3)nc(N3CCCC3)n2)cc1	–	–	–	–	–	–	·	·
COCCCN1CN(Cc2ccccc2)CNC1=S	–	–	–	–	–	–	·	·
Cc1ccccc1NC(=O)COC(=O)/C=C/c1cn(-c2ccccc2)nc1-c1cccnc1	–	–	–	–	–	52	–	–
Cc1ccccc1-c1cccc([C@@H]2C[C@H]3[C@H](CON3C)CN2C(=O)CCc2ccccc2)c1	–	–	–	–	–	77.5	–	–
COc1ccc(-n2c(SCC(=O)N3CCc4ccccc43)nnc2-c2c[nH]c3ccccc23)cc1	–	–	–	–	–	67	–	–
CC(=O)N(CN1C(=O)c2ccccc2C1=O)c1ccc2c(c1)oc1ccccc12	–	–	–	–	–	79.0	–	–
COc1ccccc1C(=O)N=Nc1c(O)[nH]c2ccc([N+](=O)[O-])cc12	–	–	–	–	–	–	·	·
Cn1c(=O)[nH]c(=O)c2c1nc(SCCN1CCCCC1)n2Cc1ccccc1	–	–	–	–	–	–	·	·
COc1ccc2cc3c(N)nn(C(=O)c4ccccc4[N+](=O)[O-])c3nc2c1	–	–	–	–	–	–	·	·
CCSC1=N/C(=C\c2ccc3c(c2)OCO3)C(=O)S1	–	–	–	–	–	–	·	·

High-throughput results (PubChem)
